Columns and labels:
L1210 [1] = test: Increase in life span of treated animals relative to untreated controls expressed in murine L1210 leukemia at a dose of 15 mg/kg x4 after ip injection.; format: functional; settings: Mus musculus, route intraperitoneal
In short: (§1)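 Mice implanted ip with 10⁵ L1210 leukemia cells on day 0. Treatment given ip once daily on days 1-4. Read-out is % ILS, the increase in life span of treated animals relative to untreated controls.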

Nucleic Acid = test: Compound was tested for the extent of DNA binding in calf thymus at pH 7 TRIS buffer.; format: nucleic-acid assay; settings: Bos taurus
In short: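 Spectral shift method with calf thymus DNA in Tris buffer, pH 7.0, at a drug/DNA molar ratio of 0.1. Binding extent is taken as the ratio of the absorbance of the drug–DNA mixture to that of drug alone at 480 nm.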

CCRF-CEM = test: Inhibitory activity of compound against CCRF-CEM cells,a lymphoblastic leukemic of human origin propagated in suspension culture.; format: functional; settings: read-out: ID50 (the source's name)
L1210 [2] = test: Increase in life span of treated animals relative to untreated controls expressed in murine L1210 leukemia at a dose of 50 mg/kg x4 after ip injection; curative; format: functional, organism-based; parameters: dose 50 mg/kg; settings: Mus musculus
L1210 [3] = test: Increase in life span of treated animals relative to untreated controls expressed in murine L1210 leukemia at a dose of 4 mg/kg x4 after ip injection.; format: functional; settings: Mus musculus, route intraperitoneal; in short: as §1
L1210 [4] = test: Increase in life span of treated animals relative to untreated controls expressed in murine L1210 leukemia at a dose of 50.6 mg/kg x4 after ip injection.; format: functional; settings: Mus musculus, route intraperitoneal; in short: as §1
L1210 [5] = test: Increase in life span of treated animals relative to untreated controls expressed in murine L1210 leukemia at a dose of 70 mg/kg x4 after ip injection.; format: functional; settings: Mus musculus, route intraperitoneal; in short: as §1
L1210 [6] = test: Increase in life span of treated animals relative to untreated controls expressed in murine L1210 leukemia at a dose of 90 mg/kg x4 after ip injection.; format: functional; settings: Mus musculus, route intraperitoneal; in short: as §1
L1210 [7] = test: Increase in life span of treated animals relative to untreated controls expressed in murine L1210 leukemia at a dose of 45 mg/kg x4 after ip injection.; format: functional; settings: Mus musculus, route intraperitoneal; in short: as §1

Row | SMILES | Extent of DNA binding (Nucleic Acid) | IC50 (CCRF-CEM) [nM] | also measured
1 | COc1cccc2c1C(=O)c1c(O)c3c(c(O)c1C2=O)C[C@@](O)(C(C)=O)C[C@@H]3O[C@H]1O[C@H](C)[C@@H](N)[C@H]1O | 0.8 | 280 | ILS at 15 mg/kg (L1210 [1]): 22%
2 | CCCCC(=O)OCC(=O)[C@]1(O)Cc2c(O)c3c(c(O)c2[C@@H](OC2CC(NC(=O)C(F)(F)F)C(O)C(C)O2)C1)C(=O)c1c(OC)cccc1C3=O (some centres undefined) | 0.96 | 240 | ILS (L1210 [2]): Curative
3 | COc1cccc2c1C(=O)c1c(O)c3c(c(O)c1C2=O)C[C@@](O)(C(=O)CO)C[C@@H]3O[C@H]1C[C@H](N)[C@H](O)[C@H](C)O1 [DOXORUBICIN] | 0.62 | 66 | ILS at 4 mg/kg (L1210 [3]): 66%
4 | COc1cccc2c1C(=O)c1c(O)c3c(c(O)c1C2=O)C[C@@](O)(C(C)=O)C[C@@H]3O[C@@H]1O[C@H](C)[C@@H](N)[C@H]1O | 0.86 | 210 | ILS at 50.6 mg/kg (L1210 [4]): 55%
5 | COc1cccc2c1C(=O)c1c(O)c3c(c(O)c1C2=O)C[C@@](O)(C(C)=O)C[C@@H]3O[C@@H]1O[C@H](C)[C@@H](NC(=O)C(F)(F)F)[C@H]1O | – | 1080 | ILS at 70 mg/kg (L1210 [5]): 66%
6 | COc1cccc2c1C(=O)c1c(O)c3c(c(O)c1C2=O)C[C@@](O)(C(C)=O)C[C@@H]3O[C@@H]1O[C@H](CO)[C@@H](O)[C@H](O)[C@H]1N | 0.82 | 3040 | ILS at 90 mg/kg (L1210 [6]): 60%
7 | COc1cccc2c1C(=O)c1c(O)c3c(c(O)c1C2=O)C[C@@](O)(C(C)=O)C[C@@H]3O[C@H]1O[C@H](C)[C@@H](NC(=O)C(F)(F)F)[C@H]1O | – | 890 | ILS at 45 mg/kg (L1210 [7]): 55%

— ChEMBL document CHEMBL1121927, “Adriamycin analogues. Novel anomeric ribofuranoside analogues of daunorubicin” (1982)
